Consider 8 compounds from ChEMBL document CHEMBL1153767, “Bromoalkoxyxanthones as promising antitumor agents: synthesis, crystal structure and effect on human tumor cell lines” (2009).

Common to all, as to type: functional
For one experiment, the system named is NCI-H460. The experiment can be described thus: Antitumor activity against human NCI-H460 cells assessed as inhibition of growth after 48 hrs using sulforhodamine B dye. The conditions noted are these: NCI-H460, 48 h. The method, boiled down: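 NCI-H460 plated at 0.75 × 10⁴ cells/mL, grown 24 h, then treated 48 h with five serial dilutions from DMSO stocks (DMSO at most 0.5%, vehicle control included). After fixing, washing and staining, solubilized dye read at 492 nm. GI50 (50% net growth inhibition) derived from the dose–response curve; 3–5 independent duplicate experiments, mean ± SEM.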
In general terms: In SRB staining, fixed cells bind dye roughly in proportion to their protein.

The test system of another experiment is SF-268. The experiment can be described thus: Antitumor activity against human SF268 cells assessed as inhibition of growth after 48 hrs using sulforhodamine B dye. The conditions noted are these: SF-268, 48 h. The gist of the method:
(§1)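 Cells pre-grown 24 h after plating at 1.5 × 10⁵ cells/mL, then exposed 48 h to five serial concentrations from DMSO stocks (DMSO at most 0.5%, vehicle control included). Adherent cells fixed, washed and stained; bound dye solubilized and absorbance read at 492 nm. GI50 (50% inhibition of net growth) from dose–response curve; 3–5 independent experiments in duplicate, mean ± SEM.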

A further experiment relates to MCF7. Description: Antitumor activity against human MCF7 cells expressing estrogen receptor assessed as inhibition of growth after 48 hrs using sulforhodamine B dye. The conditions noted are these: MCF7, 48 h. The gist of the method: as §1
Another experiment concerns MDA-MB-231. The experiment can be described thus: Antitumor activity against human estrogen receptor deficient MDA-MB-231 cells assessed as inhibition of growth after 48 hrs using sulforhodamine B dye. Conditions: MDA-MB-231, 48 h.

Take `O=c1c2ccccc2oc2cccc(O)c12`: the 50% growth inhibitory concentration (GI50) was 84.9 µM with NCI-H460, 70.8 µM in the experiment on SF-268, more than 100 µM in the experiment on MCF7 and 66 µM in the experiment on MDA-MB-231.

Turning to `O=c1c2ccccc2oc2c(O)c(OCCCCCCBr)ccc12`, the GI50 in the experiment with NCI-H460, in the experiment on SF-268, in the experiment on MCF7 and in the experiment with MDA-MB-231 was more than 100 µM each time.

Take `O=C(c1ccccc1O)c1ccc(O)cc1O`: the GI50 in the experiment with NCI-H460 is 91.2 µM; with SF-268 it was more than 100 µM; in the experiment with MCF7 it was 100 µM.

In the case of `O=c1c2ccccc2oc2c(O)c(O)ccc12` [3,4-DIHYDROXYXANTHONE], the GI50 with NCI-H460 is 11.4 µM; in the experiment with SF-268, 22.6 µM; in the experiment with MCF7 it was 52.4 µM; with MDA-MB-231, 22.8 µM.

In the case of `O=c1c2ccccc2oc2cccc(OCCCCCCOc3cccc4oc5ccccc5c(=O)c34)c12`, the GI50 in the experiment with NCI-H460, in the experiment on SF-268, with MCF7 and in the experiment on MDA-MB-231 was more than 100 µM in each case.

For the compound `O=c1c2ccccc2oc2c(OCCCCCCBr)c(OCCCCCCBr)ccc12`, the GI50 in the experiment on NCI-H460 is more than 100 µM; in the experiment with SF-268, more than 100 µM; in the experiment with MCF7, 20.5 µM; in the experiment on MDA-MB-231 it was 56.8 µM.

Take `O=c1c2ccccc2oc2cccc(OCCCCCCBr)c12`: the GI50 in the experiment on NCI-H460 was 30.7 µM; in the experiment on SF-268, 30.2 µM; with MCF7, 22.7 µM; in the experiment on MDA-MB-231, more than 100 µM.

Consider `COc1cccc2c1C(=O)c1c(O)c3c(c(O)c1C2=O)C[C@@](O)(C(=O)CO)C[C@@H]3O[C@H]1C[C@H](N)[C@H](O)[C@H](C)O1` [DOXORUBICIN], for which the GI50 in the experiment on NCI-H460 was 0.094 µM; in the experiment on SF-268 it was 0.094 µM; in the experiment on MDA-MB-231, 0.0109 µM.

By GI50 is commonly meant the concentration that inhibits growth by half.
